Our source for the MIC80 values is ChEMBL document CHEMBL1149080, “Synthesis and structure-activity relationships of 2-phenyl-1-[(pyridinyl- and piperidinylmethyl)amino]-3-(1H-1,2,4-triazol-1-yl)propan-2-ols as antifungal agents” (2009).

Structures are written as SMILES. In brackets after ≈: the same amount, converted by molar mass.

The subject of one experiment is Aspergillus fumigatus. The experiment in a line: Antifungal activity against Aspergillus fumigatus AF98003. Format: functional. The gist of the method: (§1)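 Growth inhibition of each strain in vitro, following an earlier method; endpoint is MIC80, the lowest concentration giving 80% growth inhibition, in ng mL-1. Values are means of triplicate determinations, with standard deviation given.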

For another experiment, the system named is Candida albicans. The experiment in a line: Antifungal activity against Candida albicans CA98001. The class given is functional. The gist of the method: as §1

Regarding `OC(CNCc1cccnc1)(Cn1cncn1)c1ccc(Cl)cc1Cl` (stereo unspecified), the MIC80 was above 30 µg/mL against Aspergillus fumigatus and 0.037 µg/mL (≈ 0.0978 µM) in the experiment on Candida albicans. The like results for `OC(CNCc1cccnc1)(Cn1cncn1)c1ccc(F)cc1F` (stereo unspecified) were, in that order, above 30 µg/mL and 0.13 µg/mL (≈ 0.376 µM). The like results for `OC(CNCc1ccncc1)(Cn1cncn1)c1ccc(Cl)cc1Cl` (stereo unspecified) were, in that order, above 30 µg/mL and 0.036 µg/mL (≈ 0.0952 µM). The like results for `OC(CNCc1ccncc1)(Cn1cncn1)c1ccc(F)cc1F` (stereo unspecified) were, in that order, above 30 µg/mL and 0.083 µg/mL (≈ 0.24 µM). For `OC(CNCc1ccccn1)(Cn1cncn1)c1ccc(F)cc1F` (stereo unspecified), the MIC80 with Aspergillus fumigatus was above 30 µg/mL; against Candida albicans, 0.22 µg/mL (≈ 0.637 µM). In the same order, the values of `CC(C)(C)OC(=O)N1CCC(CNCC(O)(Cn2cncn2)c2ccc(Cl)cc2Cl)CC1` (stereo unspecified) are above 30 µg/mL and 0.026 µg/mL (≈ 0.0537 µM). The like results for `CC(C)(C)OC(=O)N1CCC(CNCC(O)(Cn2cncn2)c2ccc(F)cc2F)CC1` (stereo unspecified) were, in that order, above 30 µg/mL and 0.027 µg/mL (≈ 0.0598 µM). In the same order, the values of `OC(CNCC1CCNCC1)(Cn1cncn1)c1ccc(F)cc1F` (stereo unspecified) are above 30 µg/mL and 1.41 µg/mL (≈ 4.01 µM). As for `CN(CC1CCN(C(=O)OC(C)(C)C)CC1)CC(O)(Cn1cncn1)c1ccc(Cl)cc1Cl` (stereo unspecified), the MIC80 against Aspergillus fumigatus is above 30 µg/mL; in the experiment on Candida albicans, 0.039 µg/mL (≈ 0.0782 µM). The like results for `CN(CC1CCN(C(=O)OC(C)(C)C)CC1)CC(O)(Cn1cncn1)c1ccc(F)cc1F` (stereo unspecified) were, in that order, above 30 µg/mL and 0.153 µg/mL (≈ 0.329 µM). In the same order, the values of `OC(CNCC1CCNCC1)(Cn1cncn1)c1ccc(Cl)cc1Cl` (stereo unspecified) are above 30 µg/mL and 0.12 µg/mL (≈ 0.312 µM). Turning to `OC(CNCc1ccccn1)(Cn1cncn1)c1ccc(Cl)cc1Cl` (stereo unspecified), the results for the MIC80 in the experiment with Aspergillus fumigatus and in the experiment on Candida albicans were above 30 µg/mL and 0.023 µg/mL (≈ 0.0608 µM), respectively. Compound `OC(Cn1cncn1)(Cn1cncn1)c1ccc(F)cc1F` [FLUCONAZOLE] had an MIC80 in the experiment on Candida albicans of 0.19 µg/mL (≈ 0.62 µM). The compound `CCC(C)n1ncn(-c2ccc(N3CCN(c4ccc(OCC5COC(Cn6cncn6)(c6ccc(Cl)cc6Cl)O5)cc4)CC3)cc2)c1=O` (stereo unspecified) [ITRACONAZOLE] gave an MIC80 against Aspergillus fumigatus of 0.42 µg/mL (≈ 0.595 µM).

The MIC80 is the lowest concentration that inhibits either 80% of growth or 80% of the strains tested, depending on the study.
